Experimental data pooled from the literature.
Lines come from different studies, so protocols differ.
PHIP BD2: PHIP, BD2 (Homo sapiens, UniProt Q8WWQ0)
CDKL3: Cyclin-dependent kinase-like 3 (CDKL3, Homo sapiens, UniProt Q8IVW4)
SLC10A2: Ileal sodium/bile acid cotransporter (SLC10A2, Homo sapiens, UniProt Q12908)
Methionyl-tRNA synthetase, putative: Methionyl-tRNA synthetase, putative (Trypanosoma brucei brucei, UniProt Q38C91)
BRD9: Bromodomain-containing protein 9 (BRD9, Homo sapiens, UniProt Q9H8M2)
ACVR2A: Activin receptor type-2A (ACVR2A, Homo sapiens, UniProt P27037)

CCOC(=O)[C@](CC)(CCCS(=O)(=O)CCOCCOCCNC(=O)OC(C)(C)C)NC(=O)c1ccc(C2CC2)c(Cc2ccc(F)cc2)n1 — Emax (Cannabinoid receptor 2 (CNR2, Homo sapiens, UniProt P34972); cAMP, agonist): 89%
C[S+]([O-])c1ccc(-c2nc(-c3ccncc3)c(-c3ccc(F)cc3)[nH]2)cc1 (centres unmarked) — ΔTm (PHIP BD2; thermal stability, DSF; 10 µM): 1.14 °C
Nc1ncnc2occ(-c3ccc(NC(=O)Nc4cc(C(F)(F)F)ccc4F)cc3)c12 — remaining signal (CDKL3; cell-free assay; 20 µM): 0.8%
CC(=O)N[C@H]1CSSC[C@@H](C(=O)N[C@@H](Cc2c[nH]c3ccccc23)C(N)=O)NC(=O)[C@H](Cc2ccccc2)NC(=O)[C@H](CCCNC(=N)N)NC1=O — Emax (Melanocortin receptor 5 (MC5R, Homo sapiens, UniProt P33032); cAMP, agonist; HEK293; 3 min): 0%
CCCCOc1cc(C(=O)NCCN(CC)CC)c2ccccc2n1 — inhibition (SLC10A2; transporter uptake, inhibitor, radiometric; 1 mM): 68.8%
Cc1ccc(C(=O)Nc2ccc(CN3CCN(C)CC3)c(C(F)(F)F)c2)cc1C#Cc1cnc2cccnn12 — remaining activity (Serine/threonine-protein kinase 35 (STK35, Homo sapiens, UniProt Q8TDR2); enzyme activity, inhibitor; 23.5 nM): 98%
O=c1oc2c(O)c(O)cc3c(=O)oc4c(O)c(O)cc1c4c23 — inhibition (Histone-lysine N-methyltransferase SETD7 (SETD7, Homo sapiens, UniProt Q8WTS6); cell-free assay; 10 µM): 20%
O=C(Cc1cc(Cl)cc(Cl)c1)N1CCCC(c2nc3cc(Cl)c(Cl)cc3[nH]2)C1 (centres unmarked) — ΔTm (Methionyl-tRNA synthetase, putative; thermal stability, DSF; 100 µM): 7 °C
CC(C(=O)O)c1cccc(C(=O)c2ccccc2)c1 (centres unmarked) — inhibition (SLC10A2; transporter uptake, inhibitor, radiometric; 1 mM): 44%
Oc1ccc(-c2nc(-c3ccncc3)c(-c3ccc(F)cc3)[nH]2)cc1 — ΔTm (BRD9; thermal stability, DSF; 10 µM): 0.31 °C
Cc1cc(NC(=O)c2cccc3cc(-c4cccc5[nH]nc(N)c45)ccc23)ccc1F — activity vs control (Phosphatidylinositol 5-phosphate 4-kinase type-2 alpha (PIP4K2A, Homo sapiens, UniProt P48426); enzyme activity, inhibitor; 0.1 µM): 98%
Nc1ccn([C@H]2C[C@H](O)[C@@H](COP(=O)(O)OP(=O)(O)OP(=O)(O)O)O2)c(=O)n1 — Km (DNA polymerase lambda (POLL, Homo sapiens, UniProt Q9UGP5); enzyme activity, substrate): 0.016 µM
Cn1c2c(c3ccc(Cl)c(Cl)c31)C(C#N)C1(CCN(C(=O)OC(C)(C)C)CC1)NC2=O (racemic) — ΔTm (ACVR2A; thermal stability, DSF; 10 µM): 0 °C
CSc1ccc2c(c1)N(CCC1CCCCN1C)c1ccccc1S2 (centres unmarked) — inhibition (SLC10A2; transporter uptake, inhibitor, radiometric; 1 mM): 97.1%
COc1cc(Cl)c(C(=O)N[C@@H](CN[C@H]2CC[C@@H](N)CC2)Cc2ccc(C#N)cc2)cc1-c1ccc(CN[C@H](C)c2ccc(C)cc2)o1 — remaining activity (CDKL3; enzyme activity, inhibitor; 1 µM): 95%
NS(=O)(=O)c1ccc(Nc2nc(-c3ccc(F)cc3)c3ccccc3n2)cc1 — remaining binding (BRD9; binding, competition with immobilised ligand; 1 µM): 81%
Cn1c2c(c3ccc(Cl)c(Cl)c31)C(C#N)C1(CCCC1)NC2=O (centres unmarked) — ΔTm (ACVR2A; thermal stability, DSF; 10 µM): 0 °C
Cc1cnc(Nc2ccc(OCCN3CCCC3)cc2)nc1Nc1cccc(S(=O)(=O)NC(C)(C)C)c1 — ΔTm (PHIP BD2; thermal stability, DSF; 10 µM): 0.6 °C
CN(CCNCc1cc(Cl)cc(Cl)c1)c1nc2nc(Cl)ccc2[nH]1 — ΔTm (Methionyl-tRNA synthetase, putative; thermal stability, DSF; 100 µM): 18.4 °C
CN1CCN(c2ccc([N+](=O)[O-])cc2NC(=O)c2ccccc2)CC1 — ΔTm (WD repeat-containing protein 5 (WDR5, Homo sapiens, UniProt P61964); thermal stability, DSF; 100 µM): 3.8 °C
